Key:
[1] = molecular target: T1, Alpha-1B adrenergic receptor (Homo sapiens, UniProt P35368); test: Agonist activity at human alpha1B-adrenergic receptor
T1 sequence (P35368 whole entry): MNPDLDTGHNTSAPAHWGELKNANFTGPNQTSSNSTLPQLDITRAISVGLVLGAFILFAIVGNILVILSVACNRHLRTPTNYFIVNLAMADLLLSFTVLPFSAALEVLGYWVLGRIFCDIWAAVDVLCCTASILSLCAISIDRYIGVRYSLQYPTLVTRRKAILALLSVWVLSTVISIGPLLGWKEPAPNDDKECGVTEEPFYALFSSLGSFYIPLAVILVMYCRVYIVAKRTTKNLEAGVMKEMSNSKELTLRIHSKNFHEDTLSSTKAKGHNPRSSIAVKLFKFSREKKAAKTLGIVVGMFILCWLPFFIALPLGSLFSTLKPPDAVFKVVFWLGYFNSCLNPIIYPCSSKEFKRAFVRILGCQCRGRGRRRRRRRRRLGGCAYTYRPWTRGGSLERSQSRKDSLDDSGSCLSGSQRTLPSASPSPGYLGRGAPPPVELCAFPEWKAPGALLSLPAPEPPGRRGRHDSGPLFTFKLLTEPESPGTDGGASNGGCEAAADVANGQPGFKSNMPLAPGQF

Homo sapiens = species on record: Homo sapiens; test: Selectivity ratio of EC50 for human beta1-adrenergic receptor to EC50 for human beta3-adrenergic receptor
Rattus norvegicus [2] = test: Cardiotoxicity in anesthetized Sprague-Dawley rat assessed as decrease in mean blood pressure at 3 mg/kg, iv measured for 30 mins relative to control; assay type: toxicity, organism-based; set-up: scale not given: the % may be the effect or the level left; conditions: in vivo, 0.5 h
Procedure, shortened: (§1)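 Male Sprague-Dawley rats (200-300 g) were anesthetized with sodium pentobarbital (50 mg/kg i.p. plus 25 mg/kg s.c.). The compound was injected via the cannulated left femoral vein once BP and HR were stable, and HR and MBP were recorded for 30 min. Results are the maximum % increase or decrease from baseline, as mean ± SEM. Where given, silodosin (0.01 mg/kg iv) preceded the compound.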

Rattus norvegicus [3] = test: Cardiotoxicity in anesthetized Sprague-Dawley rat assessed as increase in mean blood pressure at 3 mg/kg, iv measured for 30 mins relative to control; assay type: toxicity, organism-based; conditions: in vivo, 0.5 h; procedure, shortened: as §1
[4] = molecular target: Beta-2 adrenergic receptor (Homo sapiens, UniProt P07550); test: Intrinsic activity at human beta2-adrenergic receptor expressed in CHO cells assessed as increase of cAMP level after 30 mins relative to isoproterenol; assay type: functional, cell-based
Procedure, shortened: (§2)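 Stably transfected CHO cells expressing human β1, β2 or β3 or marmoset β3 receptor were grown in Ham's F-12 with 10% FBS and geneticin, seeded at 2×10⁴ cells/well and grown about 20 h. Cells spent 15 min serum-free, then 30 min with compound in medium containing HEPES and isobutylmethylxanthine. Lysate cAMP was measured by kit. […] EC50 is the half-maximal concentration for each compound.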

[5] = molecular target: T2, Beta-3 adrenergic receptor (Homo sapiens, UniProt P13945); test: Agonist activity at human recombinant beta3-adrenergic receptor expressed in CHO cells assessed as increase of cAMP level after 30 mins; assay type: functional, cell-based
Target sequence in this assay (P13945 whole entry): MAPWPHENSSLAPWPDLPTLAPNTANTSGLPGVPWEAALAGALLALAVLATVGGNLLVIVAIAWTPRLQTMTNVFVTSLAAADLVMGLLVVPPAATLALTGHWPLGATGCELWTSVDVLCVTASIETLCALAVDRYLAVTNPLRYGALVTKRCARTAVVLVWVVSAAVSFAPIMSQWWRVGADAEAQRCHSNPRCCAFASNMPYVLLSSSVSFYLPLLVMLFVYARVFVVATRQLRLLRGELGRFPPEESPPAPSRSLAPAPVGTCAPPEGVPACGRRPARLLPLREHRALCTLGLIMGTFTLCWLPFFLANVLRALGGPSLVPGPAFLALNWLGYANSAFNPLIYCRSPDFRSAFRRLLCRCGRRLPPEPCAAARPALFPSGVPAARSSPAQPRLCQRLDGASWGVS

[6] = molecular target: T3, Alpha-1A adrenergic receptor (Homo sapiens, UniProt P35348); test: Agonist activity at human alpha1A-adrenergic receptor expressed in HEK293 cells assessed as calcium flux by fluorescence assay; assay type: functional, cell-based
T3 sequence (P35348 whole entry): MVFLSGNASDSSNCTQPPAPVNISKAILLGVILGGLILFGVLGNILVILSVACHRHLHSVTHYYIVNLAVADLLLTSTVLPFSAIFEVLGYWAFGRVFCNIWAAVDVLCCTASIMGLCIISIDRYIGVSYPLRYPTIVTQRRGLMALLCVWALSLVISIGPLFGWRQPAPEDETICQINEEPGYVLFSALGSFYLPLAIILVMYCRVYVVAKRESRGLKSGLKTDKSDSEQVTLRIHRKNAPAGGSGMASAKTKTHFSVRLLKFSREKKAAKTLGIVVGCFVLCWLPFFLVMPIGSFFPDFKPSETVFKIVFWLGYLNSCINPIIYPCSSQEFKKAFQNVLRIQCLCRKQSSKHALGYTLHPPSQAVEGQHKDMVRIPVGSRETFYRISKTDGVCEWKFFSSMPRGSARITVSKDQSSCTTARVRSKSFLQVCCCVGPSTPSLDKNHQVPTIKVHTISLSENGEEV

[7] = molecular target: T2, Beta-3 adrenergic receptor; test: Intrinsic activity at human beta3-adrenergic receptor expressed in CHO cells assessed as increase of cAMP level after 30 mins relative to isoproterenol; assay type: functional, cell-based; procedure, shortened: as §2
Target sequence in this assay (P13945 whole entry, looked up): as the sequence (P13945 whole entry) above

[8] = molecular target: T4, Alpha-1D adrenergic receptor (Homo sapiens, UniProt P25100); test: Agonist activity at human alpha1D-adrenergic receptor
T4 sequence (P25100 whole entry): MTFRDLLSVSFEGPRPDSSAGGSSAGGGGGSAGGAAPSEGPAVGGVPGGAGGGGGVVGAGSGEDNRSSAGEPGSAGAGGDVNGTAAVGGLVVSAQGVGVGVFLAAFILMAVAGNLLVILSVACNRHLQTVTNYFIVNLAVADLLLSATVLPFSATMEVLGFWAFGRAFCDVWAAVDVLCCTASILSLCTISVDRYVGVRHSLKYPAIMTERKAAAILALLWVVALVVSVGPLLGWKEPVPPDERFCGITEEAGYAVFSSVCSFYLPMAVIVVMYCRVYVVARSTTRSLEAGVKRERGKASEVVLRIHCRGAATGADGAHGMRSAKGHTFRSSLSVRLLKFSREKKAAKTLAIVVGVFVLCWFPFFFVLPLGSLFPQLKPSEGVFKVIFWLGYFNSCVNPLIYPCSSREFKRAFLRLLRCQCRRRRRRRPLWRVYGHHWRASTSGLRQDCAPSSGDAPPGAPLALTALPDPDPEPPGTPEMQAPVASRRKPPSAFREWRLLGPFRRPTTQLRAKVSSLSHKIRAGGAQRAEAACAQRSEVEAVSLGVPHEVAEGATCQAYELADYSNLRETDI

Rattus norvegicus [9] = test: Cardiotoxicity in anesthetized Sprague-Dawley rat assessed as decrease in heart rate at 3 mg/kg, iv measured for 30 mins relative to control; assay type: toxicity, organism-based; set-up: scale not given: the % may be the effect or the level left; conditions: in vivo, 0.5 h; procedure, shortened: as §1
[10] = molecular target: T5, Alpha-2B adrenergic receptor (Homo sapiens, UniProt P18089); test: Agonist activity at human alpha2B-adrenergic receptor
T5 sequence (P18089 whole entry): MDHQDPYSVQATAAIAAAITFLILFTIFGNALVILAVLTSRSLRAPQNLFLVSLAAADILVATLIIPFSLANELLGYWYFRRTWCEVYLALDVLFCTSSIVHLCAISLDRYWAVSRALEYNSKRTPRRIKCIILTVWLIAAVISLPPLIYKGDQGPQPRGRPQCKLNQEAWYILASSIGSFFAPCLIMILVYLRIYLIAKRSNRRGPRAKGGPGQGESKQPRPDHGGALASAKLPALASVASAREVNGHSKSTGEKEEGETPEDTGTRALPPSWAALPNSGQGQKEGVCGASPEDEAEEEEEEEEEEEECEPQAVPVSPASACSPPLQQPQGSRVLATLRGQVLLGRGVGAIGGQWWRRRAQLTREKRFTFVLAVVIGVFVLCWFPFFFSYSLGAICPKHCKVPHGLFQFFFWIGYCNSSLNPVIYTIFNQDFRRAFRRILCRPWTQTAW

[11] = molecular target: Beta-1 adrenergic receptor (Homo sapiens, UniProt P08588); test: Agonist activity at human beta1-adrenergic receptor expressed in CHO cells assessed as increase of cAMP level after 30 mins; assay type: functional, cell-based; procedure, shortened: as §2
Sequence of Beta-1 adrenergic receptor (P08588 whole entry): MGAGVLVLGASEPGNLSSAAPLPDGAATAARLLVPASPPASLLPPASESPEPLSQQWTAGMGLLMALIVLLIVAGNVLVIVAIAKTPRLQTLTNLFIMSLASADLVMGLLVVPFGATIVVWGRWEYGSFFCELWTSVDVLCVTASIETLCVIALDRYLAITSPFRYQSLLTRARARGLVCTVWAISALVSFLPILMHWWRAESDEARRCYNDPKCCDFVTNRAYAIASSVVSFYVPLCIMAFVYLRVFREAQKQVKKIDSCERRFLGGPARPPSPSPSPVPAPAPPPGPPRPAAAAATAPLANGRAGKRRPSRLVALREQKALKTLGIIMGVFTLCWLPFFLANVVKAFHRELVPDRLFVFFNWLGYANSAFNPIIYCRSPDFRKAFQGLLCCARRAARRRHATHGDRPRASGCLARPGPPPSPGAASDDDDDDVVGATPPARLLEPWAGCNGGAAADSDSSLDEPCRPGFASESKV

Sequence of Beta-2 adrenergic receptor (P07550 whole entry, looked up): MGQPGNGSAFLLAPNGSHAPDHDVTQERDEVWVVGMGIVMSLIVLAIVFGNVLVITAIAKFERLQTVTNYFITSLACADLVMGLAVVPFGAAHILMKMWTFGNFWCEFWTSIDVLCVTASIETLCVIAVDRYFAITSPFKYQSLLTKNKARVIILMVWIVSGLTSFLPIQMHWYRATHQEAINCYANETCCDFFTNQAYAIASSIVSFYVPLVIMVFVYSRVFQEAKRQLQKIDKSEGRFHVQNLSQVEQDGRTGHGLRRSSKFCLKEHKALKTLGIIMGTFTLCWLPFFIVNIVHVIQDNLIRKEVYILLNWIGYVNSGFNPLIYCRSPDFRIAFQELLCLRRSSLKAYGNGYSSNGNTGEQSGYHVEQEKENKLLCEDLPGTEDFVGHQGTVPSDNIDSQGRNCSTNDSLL

- EC50 [1]: > 10 µM
- Ratio EC50 (Homo sapiens): > 476
- Intrinsic activity [4]: 4%
- EC50 [5]: 0.021 µM
- EC50 [6]: 0.219 µM
- Intrinsic activity [7]: 82%
- EC50 [8]: > 10 µM
- EC50 [10]: > 10 µM
- EC50 [11]: > 10 µM
Structure (SMILES): Cc1n[nH]c2cc(OCCNC[C@H](O)c3cccc(NS(C)(=O)=O)c3)ccc12
- Activity (Rattus norvegicus [2]): 8.5%
- Activity (Rattus norvegicus [3]): 24.2%
- Activity (Rattus norvegicus [9]): 8.8%
